This note sets out measurements from ChEMBL document CHEMBL1155871, “Synthesis and evaluation of pyrazolo[3,4-b]pyridines and its structural analogues as TNF-alpha and IL-6 inhibitors” (Bioorg Med Chem, 2008).

The subject of assay [1] is THP-1. The assay can be described thus: Antiinflammatory activity in human THP1 cells assessed as inhibition of IL6 at 10 uM by ELISA. The class given is functional. The method in brief:
(§1)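 THP-1 cells grown in RPMI 1640 with 10% FBS, penicillin and streptomycin, then differentiated with PMA. After plating, cells took test compound or vehicle (0.5% DMSO) for 30 min at 37 °C. LPS (E. coli 0127:B8) was then added and plates were kept 24 h at 37 °C, 5% CO2. Supernatant TNF-α and IL-6 measured by ELISA. Percent inhibition was taken against control, and IC50 by nonlinear regression.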
A general note: ELISA stands for enzyme-linked immunosorbent assay.

For assay [2], the system named is THP-1. Put plainly: Antiinflammatory activity in human THP1 cells assessed as inhibition of LPS-induced TNFalpha at 10 uM by ELISA. It is filed as functional. The method in brief: as §1
Assay [3] has as its system THP-1. Put plainly: Cytotoxicity against human THP1 cells at 10 uM. The class given is functional. The method in brief: (§2)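 PMA-differentiated THP-1 cells in RPMI 1640 with 10% FBS were pretreated 30 min at 37 °C with compound or vehicle (0.5% DMSO). They were then stimulated with LPS for 24 h at 37 °C, 5% CO2. Viability was scored with CCK-8 in the same wells as the cytokine assay.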

Assay [4] has as its system PBMC. Put plainly: Antiinflammatory activity in […] PBMC assessed as inhibition of LPS-induced TNFalpha by ELISA. The class given is functional, cell-based. The following applies: Homo sapiens.
The target in assay [5] is Phosphodiesterase 4 (Homo sapiens, UniProt P27815+Q08499+Q07343+Q08493). The assay can be described thus: Inhibition of PDE4 in human U937 cells by cAMP SPA enzyme assay. The following applies: u-937. It is filed as cell-based.
The test system of assay [6] is THP-1. Put plainly: Antiinflammatory activity in human THP1 cells assessed as inhibition of LPS-induced TNFalpha at 30 uM by ELISA. It is filed as functional. The method in brief: as §1
In assay [7] the test system is Trypanosoma cruzi. The assay can be described thus: Antichagasic activity against Trypanosoma cruzi. It is filed as functional, organism-based.
The target of assay [8] is Cyclin-dependent kinase 1/cyclin B1 (Homo sapiens, UniProt P06493). Put plainly: Inhibition of CDK1/cyclinB. It is filed as protein-complex assay.
For assay [9], the system named is Candida albicans. Put plainly: Antimicrobial activity against Candida albicans. The class given is functional, organism-based.
The test system of assay [10] is Escherichia coli. Put plainly: Antimicrobial activity against Escherichia coli. It is filed as functional, organism-based.
Assay [11] has as its target Mitogen-activated protein kinase 14 (Homo sapiens, UniProt Q16539). The assay can be described thus: Inhibition of p38alpha MAPK.
Assay [12] deals with Mus musculus. Put plainly: Inhibition of LPS-induced TNFalpha release in mouse at 20 mg/kg, po. The class given is functional.
Assay [13] has as its system THP-1. The assay can be described thus: Antiinflammatory activity in human THP1 cells assessed as inhibition of LPS-induced TNFalpha by ELISA. It is filed as functional, cell-based. The method in brief:
as §1

The test system of assay [14] is THP-1. The assay can be described thus: Cytotoxicity against human THP1 cells. It is filed as functional, cell-based. In a few lines: as §2
Assay [15] concerns THP-1. The assay can be described thus: Antiinflammatory activity in human THP1 cells assessed as inhibition of LPS-induced IL6 by ELISA. The class given is functional, cell-based. The method in brief:
as §1

Assay [16] relates to THP-1. The assay can be described thus: Cytotoxicity against human THP1 cells at 1 uM. The class given is functional. The method in brief: as §2
In assay [17] the test system is THP-1. The assay can be described thus: Antiinflammatory activity in human THP1 cells assessed as inhibition of LPS-induced IL6 at 1 uM by ELISA. It is filed as functional. The method in brief:
as §1

Assay [18] has as its system THP-1. Put plainly: Antiinflammatory activity in human THP1 cells assessed as inhibition of LPS-induced TNFalpha at 1 uM by ELISA. The class given is functional. In a few lines: as §1

Each structure is given as a SMILES string. Values after ≈ are worked out from the molar mass of the structure shown.

Mitogen-activated protein kinase 14, sequence (Q16539 whole entry): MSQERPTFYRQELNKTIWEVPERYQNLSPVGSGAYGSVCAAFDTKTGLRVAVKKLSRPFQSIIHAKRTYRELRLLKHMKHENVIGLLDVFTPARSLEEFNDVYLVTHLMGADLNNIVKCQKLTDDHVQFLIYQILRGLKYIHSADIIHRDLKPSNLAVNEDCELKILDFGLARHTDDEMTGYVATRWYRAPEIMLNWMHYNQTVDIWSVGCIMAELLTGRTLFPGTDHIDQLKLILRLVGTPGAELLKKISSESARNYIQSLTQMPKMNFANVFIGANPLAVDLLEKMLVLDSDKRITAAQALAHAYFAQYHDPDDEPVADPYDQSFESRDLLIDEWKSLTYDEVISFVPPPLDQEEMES
Cyclin-dependent kinase 1/cyclin B1, sequence (P06493 whole entry): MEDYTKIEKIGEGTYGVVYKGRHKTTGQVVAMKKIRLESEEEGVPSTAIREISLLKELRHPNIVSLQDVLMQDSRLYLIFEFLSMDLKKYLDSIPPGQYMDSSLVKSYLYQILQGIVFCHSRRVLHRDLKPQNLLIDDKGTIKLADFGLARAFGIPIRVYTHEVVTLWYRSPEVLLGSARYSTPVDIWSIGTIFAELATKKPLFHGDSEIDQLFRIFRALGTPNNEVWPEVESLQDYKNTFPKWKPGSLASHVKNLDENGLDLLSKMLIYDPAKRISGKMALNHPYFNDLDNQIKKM
Cyclin-dependent kinase 1/cyclin B1, sequence (P14635 whole entry, further chain): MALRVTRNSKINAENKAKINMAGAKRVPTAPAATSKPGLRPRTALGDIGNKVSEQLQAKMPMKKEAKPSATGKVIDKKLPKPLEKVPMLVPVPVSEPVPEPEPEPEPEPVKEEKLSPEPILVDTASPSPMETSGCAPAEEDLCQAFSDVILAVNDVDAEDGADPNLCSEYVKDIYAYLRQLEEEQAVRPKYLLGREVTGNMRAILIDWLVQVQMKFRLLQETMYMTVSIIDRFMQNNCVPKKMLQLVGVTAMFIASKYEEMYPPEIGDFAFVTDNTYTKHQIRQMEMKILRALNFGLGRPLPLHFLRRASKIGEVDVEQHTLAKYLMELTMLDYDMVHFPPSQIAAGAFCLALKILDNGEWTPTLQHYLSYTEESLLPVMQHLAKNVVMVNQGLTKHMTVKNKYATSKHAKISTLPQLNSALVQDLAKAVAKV

For `O=c1[nH]c(=O)c2cc(CCCO)cnc2[nH]1`, the values for the inhibition at 10 µM in [1], in [2] and in assay [3] were 37%, 0% and 12%, respectively.

As to `OCCCc1cnc2ncnn2c1`, the inhibition at 10 µM is 43% in assay [1], 4% in [2] and 0% in assay [3].

For `Cc1ccc(-c2cc3ncc(C(=O)c4cc(C)ccc4O)cn3n2)cc1`, the values for the inhibition at 10 µM in assay [1], in assay [2] and in [3] were 9%, 0% and 5%, respectively.

On to `CCn1ncc2cc(CCCO)cnc21`, for which the values for the inhibition at 10 µM in assay [1], in [2] and in assay [3] were 45%, 0% and 8%, respectively.

Take `COc1ccc(-c2nn(-c3ccccc3)c3ncc(C(=O)c4cc(C)ccc4O)cc23)cc1`: the inhibition at 10 µM was 49% in [1], 0% in assay [2] and 27% in [3].

For `Cc1ccc(O)c(C(=O)c2cnc3[nH]c(=O)[nH]c(=O)c3c2)c1`, the figures for the inhibition at 10 µM in [1], in assay [2] and in [3] were 39%, 6% and 0%, respectively.

As for `CCn1ncc2c(-c3cncc(Br)c3)c(C#N)c(C)nc21`, the IC50 in assay [4] is 27 nM; in assay [5] it was over 1000 nM.

Regarding `COC[C@H](O)[C@@H](OC)[C@@H](OC)C1=CC2C(C)=NN(C)C2N=C1` (some centres not stated), the inhibition at 30 µM in assay [6] is 30%. Moreover, the figures for the inhibition at 10 µM in assay [1], in assay [2] and in assay [3] were 35%, 20% and 5%, respectively.

Consider `CCO[C@@H](C1=CC2C(C)=NN(c3ccccc3)C2N=C1)[C@H](O)[C@@H](O)COC` (some centres not stated), for which the inhibition at 10 µM worked out at 43% in assay [1], 2% in [2] and 8% in [3].

In the case of `COc1ccc(-c2nn(-c3ccccc3)c3ncc(CCCO)cc23)cc1`, the inhibition at 10 µM is 36% in [1], 12% in [2] and 10% in assay [3].

Regarding `CCO[C@@H](C1=CC2C(c3ccc(O)cc3)=NN(c3ccccc3)C2N=C1)[C@H](O)[C@@H](O)CO` (some centres not stated), the inhibition at 10 µM is 40% in assay [1], 0% in assay [2] and 5% in assay [3].

Turning to `Cc1nn(-c2ccccc2)c2ncc(CCCO)cc12`, the inhibition at 10 µM was 19% in assay [1], 8% in assay [2] and 16% in assay [3].

Turning to `Cc1cc(C)c(O)c(C(=O)c2cnc3c(c2)c(C)nn3-c2ccccc2)c1`, the inhibition at 10 µM in assay [1] amounted to 44%; in assay [2] it was 0%; in assay [3], 14%.

For the compound `Cc1ccc(O)c(C(=O)c2cnc3c(c2)c(C)nn3C)c1`, the inhibition at 10 µM in assay [1] is 60%; in assay [2], 0%; in [3], 41%.

Regarding `OCCCc1cnc2nc3ccccc3n2c1`, the inhibition at 10 µM in assay [1] turned out to be 18%; in assay [2], 0%; in [3] it was 9%.

As to `Cc1ccc(O)c(C(=O)c2cnc3onc(-c4ccccc4)c3c2)c1`, the inhibition at 10 µM in [1] was 63%; in assay [2] it was 0%; in [3] it was 25%.

`Cc1ccc(O)c(C(=O)c2cnc3c(c2)c(C)nn3-c2ccccc2)c1`: the inhibition at 10 µM in [1] is 54%; in assay [2] it was 0%; in assay [3], 39%.

As for `Cc1nn(-c2ccccc2)c2nc(-c3ccccc3)cc(C(=O)N/N=C/c3ccc(O)cc3)c12`, in assay [7], inhibition was half-maximal at 1.9 µg/mL (≈ 4.25 µM) (IC50).

In the case of `CCO[C@@H](C1=CC2C(C)=NN(c3ccccc3)C2N=C1)[C@H](OC)[C@@H](O)COC` (some centres not stated), in assay [6], the inhibition at 30 µM came out at 30%. Also, the inhibition at 10 µM turned out to be 44% in [1], 19% in assay [2] and 4% in [3].

In the case of `CCn1ncc2c(-c3cncc(C)c3)c(/C=C/C(=O)O)cnc21`, the 50% inhibitory concentration (IC50) is 15.7 nM in assay [4] and over 1000 nM in assay [5].

For the compound `CC(=O)OCCCc1cnc2ccnn2c1`, the inhibition at 10 µM in assay [1] was 66%; in assay [2] it was 13%; in assay [3], 0%.

For the compound `Cc1nn(C)c2ncc(CCCO)cc12`, the inhibition at 10 µM in [1] was determined as 27%; in [2], 6%; in assay [3], 7%.

`Cc1ccc(-c2cc3ncc(CCCO)cn3n2)cc1`: the inhibition at 10 µM worked out at 0% in [1], 0% in assay [2] and 9% in assay [3].

As to `CC(=O)OCCCc1cnc2ncnn2c1`, the inhibition at 10 µM in assay [1] was determined as 45%; in [2], 7%; in [3], 0%.

Take `CCn1ncc2cc(CCCOC(C)=O)cnc21`: the inhibition at 10 µM in assay [1] turned out to be 16%; in assay [2] it was 0%; in assay [3] it was 13%.

With `CCNCc1cncc(-c2cnc3c(c2)C(c2nc4cc(F)ccc4[nH]2)N=N3)c1` (configuration not stated), the IC50 in assay [8] was 0.7 nM.

On to `CCO[C@@H](C1=CC2C(C)=NN(c3ccccc3)C2N=C1)[C@H](O)[C@@H](O)CO` (some centres not stated), for which the inhibition at 10 µM in assay [1] came out at 44%; in assay [2] it was 3%; in assay [3] it was 9%.

As for `COc1cc(-c2cc(-c3ccc(Cl)c(Cl)c3)nc3[nH]nc(C)c23)cc(OC)c1OC`, the concentration for half-maximal inhibition (IC50) was determined as 18000 nM in assay [9] and 22000 nM in assay [10].

In [11], `COc1ccc(C(=O)NN2CCOCC2)cc1-c1n[nH]c2nc(Nc3ccc(F)cc3F)ccc12` registered an IC50 of 0.7 nM. In assay [12], this compound displayed an inhibition in vivo at 20 mg/kg of 97%.

Turning to `Cc1nn(C)c2ncc(C(=O)c3cc(F)ccc3O)cc12`, the inhibition at 10 µM worked out at 34% in [1], 0% in assay [2] and 19% in assay [3].

As for `Cc1ccc(O)c(C(=O)c2cnc3onc(C)c3c2)c1`, the values for the 50% inhibitory concentration (IC50) in [13], in assay [14] and in assay [15] were over 100000 nM, over 100000 nM and 160 nM, respectively. Moreover, the results for the inhibition at 10 µM in [1], in [2] and in assay [3] were 58%, 5% and 16%, respectively.

Regarding `COC[C@H](O)[C@@H](OC)[C@@H](OC)c1cnc2cc(-c3ccc(C)cc3)nn2c1`, the inhibition at 30 µM in assay [6] was determined as 30%. In addition, the inhibition at 10 µM in [1] was 34%; in [2], 18%; in assay [3] it was 3%.

Take `Cc1ccc(O)c(C(=O)c2cnc3nc4ccccc4n3c2)c1`: the inhibition at 10 µM in assay [1] was found to be 32%; in assay [2], 5%; in assay [3] it was 37%.

As to `CCO[C@@H](C1=CC2C(c3ccc(OC)cc3)=NN(c3ccccc3)C2N=C1)[C@H](OC)[C@@H](O)COC` (some centres not stated), the inhibition at 30 µM in [6] turned out to be 30%. For the same compound, the inhibition at 10 µM came out at 35% in assay [1], 15% in assay [2] and 6% in [3].

With `C[C@@H]1C[C@H]2[C@@H]3CCC4=CC(=O)C=C[C@]4(C)[C@@]3(F)[C@@H](O)C[C@]2(C)[C@@]1(O)C(=O)CO` [DEXAMETHASONE], the inhibition at 1 µM in assay [16] amounted to 0%; in [17], 94%; in assay [18], 72%. The half-maximal inhibitory concentration (IC50) was 50 nM in [13], over 100000 nM in assay [14] and 7 nM in assay [15].

As a reminder, the inhibition is the share of the control response that was lost under treatment. What is called IC50 is the point on the concentration scale where inhibition reaches its midpoint. As usually defined, the inhibition in vivo is the percentage by which the read-out fell short of the control.
